For test [1], the system named is PANC-1. The experiment in a line: Inhibition of autophagy in human PANC-1 cells cultured in nutrient-deprived medium assessed as inhibition of LC3-2 expression at […] after 6 hrs by Western blot analysis relative to control. The class given is functional. (Immunoblotting shows a protein as a band on a membrane.)
Test [2] deals with PANC-1. The experiment in a line: Anti-austerity activity against nutrient-deprived human PANC-1 cells assessed as cell death incubated for 24 hrs by WST-8 assay. The class given is functional. The procedure, abridged: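 Human PANC-1 pancreatic cancer cells tested in parallel in nutrient-deprived medium (NDM) and in nutrient-rich DMEM. PC50 is the concentration that kills 50% of cells in NDM without toxicity in DMEM.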
For orientation: Tetrazolium assays rely on reduction of a dye to a coloured formazan, in cell work by metabolically active cells.

As to `Cn1cnc(N)c2ncnc1-2` [3-METHYLADENINE], in test [1], the “fold change (FC)” value stood at 2. Regarding `COc1cc(C[C@H]2C(=O)OC[C@@H]2Cc2ccc(OC)c(OC)c2)ccc1O` [ARCTIGENIN], the PC50 in test [2] amounted to 0.83 µM.

Values taken from ChEMBL document CHEMBL4680108, “Ancistrolikokine E, a 5,8'-Coupled Naphthylisoquinoline Alkaloid, Eliminates the Tolerance of Cancer Cells to Nutrition Starvation by Inhibition of the Akt/mTOR/Autophagy Signaling Pathway” (2018).
